Experimental data reported in ChEMBL document CHEMBL1287672, “Synthesis of new 4-aminoquinolines and quinoline-acridine hybrids as antimalarial agents” (2010).
Converted amounts (≈) assume the structure as drawn. The source made the active and inactive calls. The rule behind the calls is not given here.

Tests used:
Plasmodium falciparum = test: Antimalarial activity against Plasmodium falciparum NF 54 assessed as inhibition of maturation into schizont stage after 36 to 40 hrs; type: functional
Procedure, shortened: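 Synchronous ring-stage NF-54 parasites (5% D-sorbitol synchronization) in RPMI-1640 with 25 mM HEPES, 1% D-glucose, 0.23% sodium bicarbonate and 10% heat-inactivated human serum. Start at 1% parasitemia, 3% hematocrit. Compounds tested in duplicate wells, 37 °C, candle jar, 36–40 h. Giemsa-stained smears read by microscopy. MIC is the lowest tested concentration blocking full maturation to schizonts. Chloroquine reference.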

Plasmodium yoelii [1] = test: Antimalarial activity against chloroquine-resistant Plasmodium yoelii infected in Swiss mice (Mus musculus) assessed as suppression of parasitaemia at 50 mg/kg, intraperitoneal for 4 days relative to control; type: functional
Procedure, shortened: (§1)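 Swiss mice were infected on day 0 with 1 × 10^6 RBC parasitized by P. yoelii N-67. Five mice per group were dosed once daily on days 0–3 with a Tween 80 aqueous suspension, given ip in 0.2 mL or orally in 0.1 mL. Parasitemia was read from thin Giemsa smears on day 4. Suppression was calculated from group means as [(C − T)/C] × 100 against untreated controls.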

Plasmodium yoelii [2] = test: Antimalarial activity against chloroquine-resistant Plasmodium yoelii infected in Swiss mice (Mus musculus) assessed as mice (Mus musculus) survival at 50 mg/kg, intraperitoneal for 4 days relative to control; type: functional, organism-based; set-up: dose 50 mg/kg
Procedure, shortened: (§2)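 Swiss mice were inoculated with 1 × 10^6 P. yoelii N-67 parasitized RBC on day 0. Groups of five were dosed once daily on days 0–3 with compound as an aqueous suspension with a few drops of Tween 80. Intraperitoneal doses were given in 0.2 mL and oral doses in 0.1 mL. The read-out was the number of mice alive on day 28.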

Plasmodium yoelii [3] = test: Antimalarial activity against chloroquine-resistant Plasmodium yoelii infected in Swiss mice (Mus musculus) assessed as mice (Mus musculus) survival at 100 mg/kg, peroral for 4 days relative to control; type: functional, organism-based; set-up: dose 100 mg/kg; procedure, shortened: as §2
Plasmodium yoelii [4] = test: Antimalarial activity against chloroquine-resistant Plasmodium yoelii infected in Swiss mice (Mus musculus) assessed as suppression of parasitaemia at 100 mg/kg, peroral for 4 days relative to control; type: functional; details: route oral; procedure, shortened: as §1
Plasmodium yoelii [5] = test: Antimalarial activity against chloroquine-resistant Plasmodium yoelii infected in Swiss mice (Mus musculus) assessed as mice (Mus musculus) survival at 25 mg/kg, intraperitoneal for 4 days relative to control; type: functional, organism-based; set-up: dose 25 mg/kg; procedure, shortened: as §2
Plasmodium yoelii [6] = test: Antimalarial activity against chloroquine-resistant Plasmodium yoelii infected in Swiss mice (Mus musculus) assessed as suppression of parasitaemia at 25 mg/kg, intraperitoneal for 4 days relative to control; type: functional; procedure, shortened: as §1

Cc1ccc([N+](=O)[O-])c(N2CCN(CCCNc3ccnc4cc(Cl)ccc34)CC2)c1 was tested, and the MIC (Plasmodium falciparum) was 10 µg/mL (≈ 22.7 µM).
For CCN(CC)CCCC(C)Nc1ccnc2cc(Cl)ccc12 (configuration not stated) [CHLOROQUINE], the MIC (Plasmodium falciparum) was 0.125 µg/mL (≈ 0.391 µM).
With O=[N+]([O-])c1ccccc1N1CCN(CCCNc2ccnc3cc(Cl)ccc23)CC1 the MIC (Plasmodium falciparum) was 10 µg/mL (≈ 23.5 µM).
Clc1ccc2c(NCCCN3CCc4ccccc4C3)ccnc2c1 was tested, and the Activity (Plasmodium yoelii [1]) was 100%, the MIC (Plasmodium falciparum) was 0.031 µg/mL (≈ 0.0881 µM) and the Activity (Plasmodium yoelii [2]) was “inactive”.
O=[N+]([O-])c1cccnc1N1CCN(CCCNc2ccnc3cc(Cl)ccc23)CC1 gave an MIC (Plasmodium falciparum) of 10 µg/mL (≈ 23.4 µM).
In the case of Clc1ccc2c(NCCN3CCc4ccccc4C3)ccnc2c1, the MIC (Plasmodium falciparum) is reported as 2 µg/mL (≈ 5.92 µM).
O=[N+]([O-])c1ccccc1N1CCN(CCNc2ccnc3cc(Cl)ccc23)CC1 gave an MIC (Plasmodium falciparum) of 10 µg/mL (≈ 24.3 µM).
With N#CC1(c2ccccc2)CCN(CCNc2ccnc3cc(Cl)ccc23)CC1 the MIC (Plasmodium falciparum) was 10 µg/mL (≈ 25.6 µM).
Clc1ccc2c(NCCN3CCN(c4ccccn4)CC3)ccnc2c1 showed an MIC (Plasmodium falciparum) of 10 µg/mL (≈ 27.2 µM).
Work on Cc1ccc([N+](=O)[O-])c(N2CCN(CCNc3ccnc4cc(Cl)ccc34)CC2)c1 yielded an MIC (Plasmodium falciparum) of 10 µg/mL (≈ 23.5 µM).
Work on O=[N+]([O-])c1cccnc1N1CCN(CCNc2ccnc3cc(Cl)ccc23)CC1 yielded an MIC (Plasmodium falciparum) of 10 µg/mL (≈ 24.2 µM).
Clc1ccc2c(NCCCN3CCN(c4ccccn4)CC3)ccnc2c1 was tested, and the Activity (Plasmodium yoelii [3]) was “Active”, the Activity (Plasmodium yoelii [4]) was 100% and the Activity (Plasmodium yoelii [1]) was 100%. For the same compound, the MIC (Plasmodium falciparum) was 0.125 µg/mL (≈ 0.327 µM), the Activity (Plasmodium yoelii [5]) was “Active” and the Activity (Plasmodium yoelii [2]) was “Active”. The Activity (Plasmodium yoelii [6]) was 100%.
Compound COc1ccc2nc3cc(Cl)ccc3c(Nc3ccc(Nc4ccnc5cc(Cl)ccc45)cc3)c2c1 has an MIC (Plasmodium falciparum) of 0.5 µg/mL (≈ 0.978 µM).
In the case of COc1ccc2nc3cc(Cl)ccc3c(Nc3cccc(Nc4ccnc5cc(Cl)ccc45)c3)c2c1, the Activity (Plasmodium yoelii [1]) is reported as 100%, the MIC (Plasmodium falciparum) is reported as 0.25 µg/mL (≈ 0.489 µM) and the Activity (Plasmodium yoelii [2]) is reported as “inactive”.
With COc1ccc2nc3cc(Cl)ccc3c(NCCN3CCN(c4ccnc5cc(Cl)ccc45)CC3)c2c1 the MIC (Plasmodium falciparum) was 1 µg/mL (≈ 1.88 µM).
For N#CC1(c2ccccc2)CCN(CCCNc2ccnc3cc(Cl)ccc23)CC1, the MIC (Plasmodium falciparum) was 2 µg/mL (≈ 4.94 µM).
COc1ccc2nc3cc(Cl)ccc3c(NCCCN3CCN(c4ccnc5cc(Cl)ccc45)CC3)c2c1 was tested, and the MIC (Plasmodium falciparum) was 1 µg/mL (≈ 1.83 µM).
